# Screening data deposited in PubChem BioAssay by Broad Institute.
# rRNA inh HTS: selective bacterial rRNA inhibition in E. coli; E. coli WT GFP vs humanized-ribosome RFP mutants, fluorescence, 24 h; stronger effect = lower value; DMSO median 0, no signal -100; 350,000 compounds, 1.6% hits; GFP signal change (wild-type ribosome), % (test concentration not listed);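 active means significant combined selectivity score with lowered wild-type GFP, culture density cut under 30%, mutant RFP and density less affected; inactive means any of these conditions unmet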
# EWS-Fli block: inhibitors of EWS/Fli oncoprotein transcriptional activity | A673 NR0B1-luciferase reporter, viability-normalised | inhibition, % at 12.6 µM | 350,000 compounds, 0.67% hits | AID 651661;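 active means mean inhibition of at least 50% after viability correction, with every replicate also passing that limit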;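 further: firefly luciferase signal divided by Alamar Blue viability fluorescence both relative to DMSO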
# E-sel inducer: induces E-selectin expression in human endothelial cells; P16581; HUVEC E-selectin immunofluorescence imaging; normalized: neutral wells 0, TNF-alpha wells 100; 260,000 compounds, 0.37% hits; activation, % at 7.58 µM;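 active means mean E-selectin-positive cell signal at least 10% of the positive control, reached in at least 60% of replicates, without over 20% cell loss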
# Target sequence (P16581 whole entry, looked up): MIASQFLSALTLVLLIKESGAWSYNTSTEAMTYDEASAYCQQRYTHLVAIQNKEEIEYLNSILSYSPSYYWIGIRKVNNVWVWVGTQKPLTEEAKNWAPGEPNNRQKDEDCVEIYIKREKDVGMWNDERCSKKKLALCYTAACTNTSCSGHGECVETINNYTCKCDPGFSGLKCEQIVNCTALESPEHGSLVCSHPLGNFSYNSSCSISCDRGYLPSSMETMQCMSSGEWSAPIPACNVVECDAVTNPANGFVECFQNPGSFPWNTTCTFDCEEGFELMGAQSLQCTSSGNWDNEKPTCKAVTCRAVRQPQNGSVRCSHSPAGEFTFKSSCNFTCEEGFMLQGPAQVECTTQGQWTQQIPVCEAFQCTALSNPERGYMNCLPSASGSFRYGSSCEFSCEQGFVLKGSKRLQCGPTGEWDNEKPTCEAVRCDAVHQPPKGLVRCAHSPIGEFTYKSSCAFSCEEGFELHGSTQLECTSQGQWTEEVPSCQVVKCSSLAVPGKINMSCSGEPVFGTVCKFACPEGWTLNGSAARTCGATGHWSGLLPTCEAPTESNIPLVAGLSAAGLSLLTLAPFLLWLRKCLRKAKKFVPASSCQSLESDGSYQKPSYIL
#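 System: HUVEC, human umbilical vein endothelial cells; quantity: 3,000 cells/well; buffer or medium: EGM-2 medium, gelatin-coated wells; dosing: single-point compound dose; detection: immunofluorescence imaging; evaluation: % PE-positive cells; benchmarks: TNF-alpha, DMSO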
# LGR2 antag: blocks bursicon-induced cAMP signaling via Drosophila LGR2. HEK293 LGR2, CRE-luciferase, bursicon-stimulated, 4 h. inhibition, % at 9.99 µM. 380,000 compounds, 0.35% hits;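 active means drop in luminescence signal, shown as inhibition above about 50% in the replicate tests, limit read from the data, passing the limit was not always enough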;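 further: agonist challenge used bursicon conditioned medium at about half maximal strength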
# Starred values were filed as active, the others as inactive; u = inconclusive; x = not tested or not shown; ! = repeats disagree. Hits are enriched below; roughly 2.4% of the tested compounds scored in any of these assays.
SMILES,rRNA inh HTS,EWS-Fli block,E-sel inducer,LGR2 antag
O=C(C[C@H]1C[C@@H]2c3cc(NC(=O)C4CCOCC4)ccc3O[C@@H]2[C@@H](CO)O1)NCc1ccccn1,2,0,0,6
CCn1nc(CC(=O)O)c2ccccc2c1=O,16,-8,185*,5
C[C@H]1CN([C@@H](C)CO)C(=O)c2cccc(NC(=O)C3CCCCC3)c2O[C@H]1CN(C)C,6,-5,2,-15
Cc1ccc(N(C)S(=O)(=O)c2cccc(C(=O)Nc3ccc(N4CCOCC4)cc3)c2)cc1,-14,2,x,2
Oc1ccc(N=Nc2ccccc2-c2nn[nH]n2)c(O)c1,-31*,5,-1,-10
COc1cccc(NC(=O)CN2C(=O)NC3(CCc4ccccc43)C2=O)c1 (stereo not given),17,2,x,-2
Cc1cccc(S(=O)(=O)N2CCCCN3[C@@H](CO)[C@H](c4ccc(C#CC(C)C)cc4)[C@@H]3C2)c1,-42*,22,0,25
Oc1ccccc1C1NN=C(c2ccccc2)S1 (stereo not given),23,-18,0,36
CC1CC(C)CN(S(=O)(=O)c2ccc(NC(=O)c3ccc(=O)[nH]c3)cc2)C1 (stereo not given),3,64*,2,0
O=C(CSc1nnnn1C1CCCCC1)NCCc1ccccc1,-28*,-22,x,-18
CC(=O)/C(N=Nc1ccc(C(=O)O)cc1)=C(\C)O,-10,5,0,9
COc1cccc(C2CC(c3ccc(Br)cc3)=NN2C(=O)c2ccncc2)c1OC (stereo not given),-35*,15,x,19
CN(C(=O)COC(=O)c1n[nH]c(=O)c2ccccc12)c1ccccc1,6,4,38*,-10
Cc1cc(C)c(C)c(S(=O)(=O)ON2C(=O)c3ccccc3C2=O)c1C,15,56*,x,5
Brc1ccc(CNc2ccc3ncccc3c2)cc1,-29*,-119,2,-87
CCCn1c(=S)[nH]c2cc(C(=O)N(CCO)Cc3ccccc3)ccc2c1=O,-30*,8,x,-9
CCN(CC)CCN(C(=O)C1CCCCC1)c1nc2cc3c(cc2s1)OCO3,-18*,4,x,11
CCN1CCN(Cc2ccc(NC(=O)c3cc(NC(=O)c4ccc5n[nH]nc5c4)cc(OC)c3)cc2C(F)(F)F)CC1,-4,-15,0,5
C=C(Br)Cn1cnc2ccccc21,-2,-6,x,5
O=C(C[C@@H]1CC[C@H]2[C@@H](COC[C@H](O)CN2C(=O)Nc2ccc(Cl)cc2)O1)NCc1ccncn1,-6,-6,0,-13
COc1ccc(CC(=O)NNC(=S)Nc2ccccc2)cc1Cl,-27*,-7,x,-25
O=C1NC(Cc2ccc(O)cc2)c2nc3cc(F)ccc3c(=O)n2-c2cc3ccccc3cc21 (stereo not given),-15,u,0,26
COc1ccc(S(=O)(=O)N(C)C[C@H]2Oc3c(NS(=O)(=O)c4ccc(C)cc4)cccc3C(=O)N([C@H](C)CO)C[C@@H]2C)cc1,2,x,0,-6
CC[C@H](C)[C@@H](C(=O)NCCCCCCCCCCC(=O)N1CCNCC1)n1cc(CCCCN=C(N)N)nn1,-4,-7,x,-5
NC(=O)c1ccc(NC(=O)COC(=O)c2cc([N+](=O)[O-])ccc2N2CCOCC2)cc1,2,5,x,16
SMILES,rRNA inh HTS,EWS-Fli block,E-sel inducer,LGR2 antag
COc1ccc2c3c([nH]c2c1)[C@H](CO)N(Cc1nccs1)CC31CCN(Cc2nccs2)CC1,1,x,x,x
COc1ccc(NC(=O)c2cccc(OC(F)F)c2)cc1Cl,x,x,x,-74
C[C@H]1CCCCO[C@H](CN(C)Cc2ccc(Cl)c(Cl)c2)[C@@H](C)CN([C@@H](C)CO)C(=O)c2cc(NC(=O)Nc3ccc(C(F)(F)F)cc3)ccc2O1,3,7,0,3
CCn1nc(C(=O)Nc2cccc(S(=O)(=O)N3CCCC3)c2)c2ccccc2c1=O,-27*,3,x,-15
Cc1onc(-c2ccccc2)c1NC(=O)Nc1ccc(OC(F)F)cc1,-22*,-2,1,0
COc1ccc2c3c([nH]c2c1)[C@H](CO)N(C(C)=O)CC31CN(C(=O)Nc2c(C)noc2C)C1,5,5,0,-9
Cn1c(=O)c([N+](=O)[O-])c(NCCCn2ccnc2)c2ccccc21,8,-4,74*,16
CCc1cccc(NC(=O)CCc2nc3sc4c(c3c(=O)[nH]2)CCCC4)c1,-1,4,84*,1
O=C(Cn1ncc(Cl)c(Cl)c1=O)N1CCc2ccccc21,-4,54*,x,70*
COc1ccc2c3c([nH]c2c1)[C@H](CO)N(S(C)(=O)=O)CC31CCN(Cc2cccc(F)c2)CC1,-1,6,0,-1
CCCOc1ccccc1OCC(=O)Nc1ccc(S(=O)(=O)N2CCCC2)cc1,-8,0,0,-2
CC(C)Cn1c(N)c(C(=O)COC(=O)c2ccccc2Cl)c(=O)n(C)c1=O,-35,2,4,-2
C[C@H]1CN([C@@H](C)CO)C(=O)c2c(c3ccccc3n2C)-c2ccccc2CO[C@@H]1CN(C)C(=O)Nc1ccc(-c2ccccc2)cc1,5,-15,-1,6
C[C@H]1CN([C@@H](C)CO)C(=O)c2cc(NC(=O)Nc3ccc(F)cc3)ccc2O[C@@H]1CN(C)C(=O)Nc1ccc2c(c1)OCO2,7,-3,0,-34
Cc1cc(N2C(=O)C(O)=C(C(=O)c3cc4ccccc4o3)C2c2ccc(Cl)cc2)no1 (stereo not given),-24*,x,x,3
O=C(CCCN1C(=O)S/C(=C\C=C\c2ccccc2)C1=O)Nc1ccc(C(=O)O)cc1,-6,-44,x,-18
COc1ccc2sc(-c3ccccc3OC)c(-c3ccc(O)cc3)c2c1,-37,2,42*,-1
CC1Cc2nc(SCC(=O)Nc3nc4ccccc4s3)n(C)c(=O)c2S1 (stereo not given),-18,-10,-1,-21
CC1(C)CC(=O)C(C=NCC(N)=O)=C(O)C1,-23*,-3,x,-14
CCCCNc1c([N+](=O)[O-])c(=O)n(C)c2ccccc12,-24,7,48*,-11
COc1cccc2c1C(=O)c1c(O)c3c(c(O)c1C2=O)CC(O)(C(C)=O)CC3OC1CC(N(C)C)C(O)C(C)O1 (stereo not given),20,65*,x,101*
COCC(=O)N(C)C[C@H]1Oc2ncc(-c3ccccc3C)cc2C(=O)N([C@@H](C)CO)C[C@H]1C,8,-5,-1,8
COCC(=O)N(C)C[C@H]1Oc2ncc(C#CC(C)(C)O)cc2C(=O)N([C@@H](C)CO)C[C@H]1C,-2,-1,1,-9
Cc1csc(-c2nc3ccccc3n2C(C)c2nc3ccccc3[nH]2)c1 (stereo not given),-30*,13,0,3
CN(C)NC1=CC(=[N+]2CCCC2)CC(C)(C)C1,1,12,x,7
CCCOc1ccc(F)cc1-c1cc(C(=O)Nc2cc(OC)c(OC)c(OC)c2)[nH]n1,-14,22,0,51*
Cc1c(C(=O)N2CCCC2)oc2ccc(Br)cc12,-30*,x,x,-44
